From ChEMBL document CHEMBL3259710, “C-ring cannabinoid lactones: a novel cannabinergic chemotype” (ACS Med Chem Lett, 2014)

Columns and labels:
Cannabinoid receptor 1 [1] = molecular target: T1, Cannabinoid receptor 1 (Rattus norvegicus, UniProt P20272); assay: Displacement of [3H]CP55940 from rat brain CB1 receptor
In short: (§1)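 Competition binding against [3H]CP-55,940. CB1 membranes came from rat brain; CB2 membranes came from HEK293 cells expressing mouse or human CB2. Ki was taken from competition curves by nonlinear regression. Three independent experiments were run in duplicate, and Ki is the mean of the three.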

Cannabinoid receptor 2 [2] = molecular target: Cannabinoid receptor 2 (Mus musculus, UniProt P47936); assay: Displacement of [3H]CP55940 from mouse […] CB2 receptor expressed in HEK293 cells; assay type: cell-based; in short: as §1
Chain of Cannabinoid receptor 2 (Mus musculus, UniProt P47936) (P47936 whole entry): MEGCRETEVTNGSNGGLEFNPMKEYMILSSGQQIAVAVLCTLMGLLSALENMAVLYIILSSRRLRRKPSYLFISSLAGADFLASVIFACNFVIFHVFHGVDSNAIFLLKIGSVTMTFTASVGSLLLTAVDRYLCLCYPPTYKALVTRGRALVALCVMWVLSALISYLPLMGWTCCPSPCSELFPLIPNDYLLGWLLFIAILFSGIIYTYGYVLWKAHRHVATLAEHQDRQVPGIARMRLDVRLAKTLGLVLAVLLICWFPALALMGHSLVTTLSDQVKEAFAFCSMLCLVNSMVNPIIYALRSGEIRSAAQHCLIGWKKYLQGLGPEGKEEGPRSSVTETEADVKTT

Cannabinoid receptor 2 [3] = molecular target: Cannabinoid receptor 2 (Homo sapiens, UniProt P34972); assay: Displacement of [3H]CP55940 from human […] CB2 receptor expressed in HEK293 cells; assay type: cell-based; in short: as §1
Chain of Cannabinoid receptor 2 (Homo sapiens, UniProt P34972) (P34972 whole entry): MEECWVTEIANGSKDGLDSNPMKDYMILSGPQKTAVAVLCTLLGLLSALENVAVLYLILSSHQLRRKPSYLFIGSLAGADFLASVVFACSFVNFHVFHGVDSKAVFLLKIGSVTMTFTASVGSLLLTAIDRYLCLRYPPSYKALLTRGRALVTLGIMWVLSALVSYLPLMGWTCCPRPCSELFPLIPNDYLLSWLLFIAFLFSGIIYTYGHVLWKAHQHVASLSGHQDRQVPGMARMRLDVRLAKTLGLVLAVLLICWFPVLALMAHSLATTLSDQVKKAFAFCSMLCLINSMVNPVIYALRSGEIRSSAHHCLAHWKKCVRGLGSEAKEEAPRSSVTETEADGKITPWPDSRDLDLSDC

[4] = Selectivity ratio of Ki for mouse […] CB2 receptor to Ki for rat CB1 receptor
[5] = Selectivity ratio of Ki for human CB2 receptor to Ki for rat CB1 receptor
Cannabinoid receptor 1 [6] = molecular target: T1, Cannabinoid receptor 1; assay: Agonist activity at rat CB1 receptor expressed in HEK293 cells assessed as inhibition of forskolin-induced cAMP level; assay type: functional, cell-based
[7] = molecular target: Cannabinoid receptor 1 (Rattus norvegicus) (UniProt P20272); assay: Agonist activity at rat CB1 receptor expressed in HEK293 cells assessed as maximum inhibition of forskolin-induced cAMP level; assay type: functional, cell-based
Chain of Cannabinoid receptor 1 (Rattus norvegicus) (P20272 whole entry): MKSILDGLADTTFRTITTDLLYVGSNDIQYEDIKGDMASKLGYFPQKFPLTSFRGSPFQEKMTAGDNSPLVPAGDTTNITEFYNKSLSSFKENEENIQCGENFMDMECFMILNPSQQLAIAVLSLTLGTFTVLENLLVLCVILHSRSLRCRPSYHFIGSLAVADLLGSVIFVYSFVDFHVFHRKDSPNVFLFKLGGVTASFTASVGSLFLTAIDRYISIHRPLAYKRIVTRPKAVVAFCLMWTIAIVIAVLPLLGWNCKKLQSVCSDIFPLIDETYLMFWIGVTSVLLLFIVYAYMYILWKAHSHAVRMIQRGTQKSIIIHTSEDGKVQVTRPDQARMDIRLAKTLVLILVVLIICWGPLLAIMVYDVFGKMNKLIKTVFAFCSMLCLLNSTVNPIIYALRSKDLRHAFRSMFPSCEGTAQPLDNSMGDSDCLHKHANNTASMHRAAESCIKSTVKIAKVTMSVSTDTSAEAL

[8] = Half life in mouse plasma; assay type: ADME, cell-free
In short: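 The compound was incubated in vitro with mouse plasma to test esterase hydrolysis to its acid metabolite. Half-life of the parent compound was determined.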

T1 sequence (P20272 whole entry): as above

## CCCCCCC(C)(C)c1cc(O)c2c(c1)OC(C)(C)[C@@H]1CCC(=O)OC[C@@H]21
Cannabinoid receptor 1 [1]
  Ki: 4.6 nM
Cannabinoid receptor 2 [2]
  Ki: 792 nM
Cannabinoid receptor 2 [3]
  Ki: 52 nM
[4]
  Ratio Ki: 170
[5]
  Ratio Ki: 11
Cannabinoid receptor 1 [6]
  EC50: 184 nM
[7]
  inhibition: 41%

## CCCCCc1cc(O)c2c(c1)OC(C)(C)[C@@H]1CCC(C)=C[C@@H]21 [DRONABINOL]
Cannabinoid receptor 2 [2]
  Ki: 40 nM

## CCCCCCC(C)(C)c1cc(O)c2c(c1)OC(C)(C)[C@@H]1CCOC(=O)C[C@@H]21
Cannabinoid receptor 2 [3]
  Ki: 94 nM

## CCCCCCC(C)(C)c1cc(O)c2c(c1)OC(C)(C)[C@H](CCO)[C@H]2CC(=O)O
Cannabinoid receptor 1 [1]
  Ki: > 1000 nM
Cannabinoid receptor 2 [2]
  Ki: > 1000 nM
Cannabinoid receptor 2 [3]
  Ki: > 1000 nM

## CCCCCCC(C)(C)c1cc(O)c2c(c1)OC(C)(C)[C@H](CCC(=O)O)[C@H]2CO
Cannabinoid receptor 1 [1]
  Ki: > 1000 nM
Cannabinoid receptor 2 [2]
  Ki: > 1000 nM
Cannabinoid receptor 2 [3]
  Ki: > 1000 nM
[8]
  half-life: 15.1 min
